Active and inactive are the calls of the source. The rule behind the calls is not given here.
What was measured:
[1] = test system: DNAJB1 pre-mRNA; experiment: Modulation of splicing in DNAJB1 pre-mRNA in human HCT-116 cells assessed as intron 2 retention level at 2.6 uM incubated for 4 hrs by qRT-PCR analysis; assay type: functional, cell-based; details: filed as modulator
[2] = test system: SF3B2 pre-mRNA; experiment: Modulation of splicing in SF3B2 pre-mRNA in human HCT-116 cells assessed as intron 10 retention at 100 to 500 nM incubated for 24 hrs by qRT-PCR analysis; assay type: functional, cell-based; details: dose 100-500 nM
Outline: (§1)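 HCT-116 cells in supplemented McCoy's 5a with 0.5% final DMSO were treated for 24 h at 100, 250 or 500 nM. Total RNA isolated and DNase-treated (1 µg). qPCR used 2.5 µM each primer on 5 ng cDNA, 40 cycles. Intron retention was computed by the 2^-CT method relative to GAPDH and expressed versus untreated cells set to 1.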

[3] = test system: HCT-116; experiment: Effect on AURKA mRNA expression in human HCT-116 cells at 100 to 500 nM incubated for 24 hrs by qRT-PCR analysis; assay type: functional, cell-based; details: dose 100-500 nM
Outline: (§2)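 HCT-116 cells in supplemented McCoy's 5a with 0.5% DMSO, treated 24 h at 100, 250 or 500 nM; untreated cells as control. Total RNA isolated, 1 µg DNase I-treated, reverse transcribed. qPCR on 5 ng cDNA with 2.5 µM each primer, 40 cycles of 95 °C 30 s, 55 °C 60 s, 72 °C 60 s. Splice-event primers for intron retention or exon skipping; SF2 primers measure total expression. 2^-CT method relative to GAPDH, untreated set at 1.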

[4] = test system: HCT-116; experiment: Downregulation of SF2 mRNA expression in human HCT-116 cells at 100 to 500 nM incubated for 24 hrs by qRT-PCR analysis; assay type: functional, cell-based; details: dose 100-500 nM; outline: as §2
[5] = test system: SF3B1 pre-mRNA; experiment: Modulation of splicing in SF3B1 pre-mRNA in human HCT-116 cells assessed as intron 13 retention level at 2.6 uM incubated for 4 hrs by qRT-PCR analysis; assay type: functional, cell-based; details: filed as modulator
Outline: as §1, with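 “5a, compound added from DMSO stock to a final” for “5a with”, “DMSO, 4” for “final DMSO were treated for 24”, “a single standardized concentration per analogue.” for “100, 250 or 500 nM.”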

[6] = test system: HCT-116; experiment: Cytotoxicity against human HCT-116 cells assessed as reduction in cell viability at 2.6 uM incubated for 4 hrs by MTS assay; assay type: toxicity, cell-based; details: hct-116, 4 h
[7] = test system: SF3A3 pre-mRNA; experiment: Modulation of splicing in SF3A3 pre-mRNA in human HCT-116 cells assessed as intron 5 retention at 100 to 500 nM incubated for 24 hrs by qRT-PCR analysis; assay type: functional, cell-based; details: filed as modulator, dose 100-500 nM; outline: as §2
[8] = test system: SF3A3 pre-mRNA; experiment: Modulation of splicing in SF3A3 pre-mRNA in human HCT-116 cells assessed as intron 5 retention level at 2.6 uM incubated for 4 hrs by qRT-PCR analysis; assay type: functional, cell-based; details: filed as modulator
[9] = test system: HCT-116; experiment: Downregulation of SF3 mRNA expression in human HCT-116 cells at 2.6 uM incubated for 4 hrs by qRT-PCR analysis; assay type: functional, cell-based
[10] = test system: SF3B2 pre-mRNA; experiment: Modulation of splicing in SF3B2 pre-mRNA in human HCT-116 cells assessed as intron 10 retention level at 2.6 uM incubated for 4 hrs by qRT-PCR analysis; assay type: functional, cell-based; details: filed as modulator
Outline: as §1, with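 “5a, compound added from DMSO stock to a final” for “5a with”, “DMSO, 4” for “final DMSO were treated for 24”, “a single standardized concentration per analogue.” for “100, 250 or 500 nM.”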

[11] = test system: SF3A1 pre-mRNA; experiment: Modulation of splicing in SF3A1 pre-mRNA in human HCT-116 cells assessed as intron 6 retention level at 2.6 uM incubated for 4 hrs by qRT-PCR analysis; assay type: functional, cell-based; details: filed as modulator
[12] = Cytotoxicity against human HCT-116 cells assessed as cell growth inhibition incubated for 72 hrs by MTS assay; assay type: toxicity, cell-based
Outline: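 HCT-116 cells (ATCC; split every other day, no more than five generations, mycoplasma-tested) plated at 5 × 10³ cells/well in supplemented McCoy's 5a and grown 24 h at 37 °C, 5% CO₂. Compound added from DMSO (0.5% DMSO final) for 72 h. Cells washed with PBS, MTS reagent added for 2 h at 37 °C, A490 read against A690. GI₅₀ fitted from dose curves of 3 biological replicates.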

[13] = test system: DNAJB1 pre-mRNA; experiment: Modulation of splicing in DNAJB1 pre-mRNA in human HCT-116 cells assessed as intron 2 retention at 100 to 500 nM incubated for 24 hrs by qRT-PCR analysis; assay type: functional, cell-based; details: dose 100-500 nM; outline: as §2
[14] = test system: HCT-116; experiment: Cytotoxicity against human HCT-116 cells assessed as reduction in cell viability at 500 nM incubated for 24 hrs by MTS assay; assay type: toxicity, cell-based; details: hct-116, 24 h, 0.5 µM
Outline: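 HCT-116 cells plated at 5 × 10³ cells/well in supplemented McCoy's 5a and grown 24 h at 37 °C, 5% CO₂. Compound given at 500 nM, the top dose of the 24 h splicing series, in 0.5% DMSO for 24 h. Cells washed with PBS, MTS reagent added for 2 h at 37 °C, A490 read against A690.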

[15] = test system: HCT-116; experiment: Downregulation of PLK-1 mRNA expression in human HCT-116 cells at 100 to 500 nM incubated for 24 hrs by qRT-PCR analysis; assay type: functional, cell-based; details: dose 100-500 nM; outline: as §2
[16] = test system: HCT-116; experiment: Cytotoxicity against human HCT-116 cells assessed as reduction in cell viability at 5.6 uM incubated for 4 hrs by MTS assay; assay type: toxicity, cell-based; details: hct-116, 4 h
[17] = test system: SF3A1 pre-mRNA; experiment: Modulation of splicing in SF3A1 pre-mRNA in human HCT-116 cells assessed as intron 6 retention level at 5.6 uM incubated for 4 hrs by qRT-PCR analysis; assay type: functional, cell-based; details: filed as modulator
[18] = test system: SF3A3 pre-mRNA; experiment: Modulation of splicing in SF3A3 pre-mRNA in human HCT-116 cells assessed as intron 5 retention level at 5.6 uM incubated for 4 hrs by qRT-PCR analysis; assay type: functional, cell-based; details: filed as modulator
[19] = test system: SF3B1 pre-mRNA; experiment: Modulation of splicing in SF3B1 pre-mRNA in human HCT-116 cells assessed as intron 13 retention level at 5.6 uM incubated for 4 hrs by qRT-PCR analysis; assay type: functional, cell-based; details: filed as modulator
Outline: as §1, with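 “5a, compound added from DMSO stock to a final” for “5a with”, “DMSO, 4” for “final DMSO were treated for 24”, “a single standardized concentration per analogue.” for “100, 250 or 500 nM.”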

[20] = test system: DNAJB1 pre-mRNA; experiment: Modulation of splicing in DNAJB1 pre-mRNA in human HCT-116 cells assessed as intron 2 retention level at 5.6 uM incubated for 4 hrs by qRT-PCR analysis; assay type: functional, cell-based; details: filed as modulator
[21] = test system: AURKA pre-mRNA; experiment: Modulation of splicing in AURKA pre-mRNA in human HCT-116 cells assessed as effect on exon 4 skipping at 5.6 uM incubated for 4 hrs by qRT-PCR analysis; assay type: functional, cell-based; details: filed as modulator
[22] = test system: SF3B2 pre-mRNA; experiment: Modulation of splicing in SF3B2 pre-mRNA in human HCT-116 cells assessed as intron 10 retention level at 5.6 uM incubated for 4 hrs by qRT-PCR analysis; assay type: functional, cell-based; details: filed as modulator
Outline: as §1, with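 “5a, compound added from DMSO stock to a final” for “5a with”, “DMSO, 4” for “final DMSO were treated for 24”, “a single standardized concentration per analogue.” for “100, 250 or 500 nM.”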

CC[C@H](OC)[C@@H](C)[C@H]1O[C@@H]1[C@@H](O)[C@H](C)/C=C/C=C(\C)[C@H]1OC(=O)C[C@@H](O)CC[C@@](C)(O)[C@@H](OC(C)=O)/C=C/[C@@H]1C
Activity [1]: > 3
Activity [2]: inactive
Activity [3]: Active
Activity [4]: inactive
Activity [5]: < 3
Activity [6]: Non-Toxic
Activity [7]: Active
Activity [8]: < 3
Activity [9]: Active
Activity [10]: > 3
Activity [11]: > 3
GI50 at 72 h [12]: 143 nM
Activity [13]: inactive
Activity [14]: Non-Toxic
Activity [15]: Active

CC[C@@H](OC)[C@H](C)[C@H]1O[C@@H]1[C@@H](O)[C@H](C)/C=C/C=C(\C)[C@H]1OC(=O)C[C@H](O)CC[C@@](C)(O)[C@@H](OC(C)=O)/C=C/[C@@H]1C
Activity [16]: Non-Toxic
Activity [17]: > 3
Activity [18]: < 3
Activity [19]: < 3
Activity [20]: > 3
Activity [21]: Active
GI50 at 72 h [12]: 285 nM
Activity [22]: > 3
Activity [14]: Non-Toxic
